Measured values: publication PMC8157400 (Chemical Science, 2020)

Columns and labels:
folate receptor-a (FR-α) = conditions: cited from earlier work
IGROV-1 cells [1] = assay: Antibody recruitment / binding on cells, flow cytometry; assay type: cell-based, human
IGROV-1 cells [2] = assay: ADCC assay; assay type: cell-based, human
IGROV-1 cells [3] = conditions: IGROV-1 cells (EGFR/FR-α double positive); cited from earlier work
IGROV-1 cells (FR-α+) = assay: Antibody recruitment to cancer cells, fluorescence microscopy; assay type: cell-based, human; conditions: Fc-ARM2 100 nM
[4] = system: A549 lung cancer cells (FR-α−); assay: ADCC assay; assay type: cell-based, human; conditions: Fc-ARM2 + anti-CD20, 16 h, E/T 1-8, n = 3, Fig. S7
[5] = system: KHYG-1/CD16a-158V NK cells co-cultured with IGROV-1 cells; assay: IFN-γ secretion from NK cells, ELISA; assay type: cell-based, human
[6] = system: KHYG-1/CD16a-158V cells co-cultured with IGROV-1 cells; assay: CD107a mobilization assay, flow cytometry; assay type: cell-based, human; conditions: Fc-ARM2 10 nM + anti-CD20 100 nM, 6 h, E/T = 1
How it was run: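 Human NK line KHYG-1 expressing CD16a-158V co-cultured 6 h with FR-α+ IGROV-1 ovarian adenocarcinoma cells (E/T 1) with the indicated reagents. Surface CD107a on NK cells read by flow cytometry. Mean ± SEM; two experimental repeats; one-way ANOVA with Tukey's multiple comparison test.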

IGROV-1 cells [7] = assay: Mouse IgG recruitment and NK cell activation; assay type: cell-based, human; conditions: Fc-ARM2 10 nM, mouse IgG 100 nM; flow cytometry n = 4; ADCC 16 h n = 3; Fig. S11

Compound: Nc1nc(=O)c2nc(CNc3ccc(C(=O)N[C@@H](CCC(=O)O)C(=O)O)cc3)cnc2[nH]1 [FA, folic acid]
- Affinity to FR-α (folate receptor-a (FR-α)): sub-nanomolar

Compound: CC(C)C[C@@H]1NC(=O)[C@H](Cc2c[nH]cn2)NC(=O)[C@H](Cc2c[nH]c3ccccc23)NC(=O)[C@H](C)NC(=O)[C@@H](NC(=O)[C@H](CC(=O)O)NC(=O)CCOCCOCCOCCOCCOCCOCCNC(=O)CC[C@H](NC(=O)c2ccc(NCc3cnc4nc(N)[nH]c(=O)c4n3)cc2)C(=O)O)CSSC[C@@H](C(=O)N[C@H](C(N)=O)[C@@H](C)O)NC(=O)[C@H](Cc2c[nH]c3ccccc23)NC(=O)[C@H](C(C)C)NC(=O)[C@H](CC(C)C)NC(=O)[C@H](CCC(=O)O)NC(=O)CNC1=O [Fc-ARM1]
- Change in MFI of fluorescein-labeled anti-EGFR mAb on cells (IGROV-1 cells [1]; 10 nM Fc-ARM1 added, Fig. S9A): about a six-fold increase in MFI
- ADCC (% cytotoxicity) after 4 h co-culture (IGROV-1 cells [2]; Fc-ARM + anti-CD20, 4 h, E/T 1-8, n = 3, Fig. 4A): did not show detectable cytotoxicity
- Effect on ADCC activity of anti-EGFR mAb (IGROV-1 cells [3]): inhibited the ADCC activity

Compound: CC(C)C[C@@H]1NC(=O)[C@H](Cc2c[nH]cn2)NC(=O)[C@H](Cc2c[nH]c3ccccc23)NC(=O)[C@H](C)NC(=O)[C@@H]2CSSC[C@H](NC(=O)[C@H](Cc3c[nH]c4ccccc34)NC(=O)[C@H](C(C)C)NC(=O)[C@H](CC(C)C)NC(=O)[C@H](CCC(=O)O)NC(=O)CNC1=O)C(=O)N[C@@H]([C@@H](C)O)C(=O)N[C@H](C(N)=O)CSSC[C@H](NC(=O)CCOCCOCCOCCOCCOCCOCCNC(=O)CC[C@H](NC(=O)c1ccc(NCc3cnc4nc(N)[nH]c(=O)c4n3)cc1)C(=O)O)C(=O)N[C@@H](CC(=O)O)C(=O)N2 [Fc-ARM2]
- Recruitment of Fc-fluorescein (Fc-fluo) to cells (IGROV-1 cells (FR-α+); Fc-fluo 500 nM): recruited the papain-digested Fc fragment of IgG1
- Recruitment of IgG-FITC to cells (IGROV-1 cells (FR-α+); IgG-FITC 500 nM, 30 min, 4 °C): successfully recruited FITC-labeled human IgG (IgG-FITC) to IGROV-1 cells
- Recruitment of IgG-FITC to cells with excess FA (IGROV-1 cells (FR-α+); IgG-FITC 500 nM, FA 100 µM as competitor): diminished IgG-derived fluorescence
- Amount of recruited IgG-FITC (MFI) (IGROV-1 cells [1]; 10 nM Fc-ARM, increasing IgG-FITC, n = 3, Fig. 2E): recruited a higher amount of IgG-FITC compared with Fc-ARM1
- ADCC (% cytotoxicity) with recruited anti-CD20 (IGROV-1 cells [2]; Fc-ARM 10 nM + anti-CD20 100 nM, 16 h, E/T 1-8, LDH assay, n = 3): showed clear target cell killing
- ADCC with increasing concentration of anti-CD20 (IGROV-1 cells [2]; Fc-ARM 10 nM, E/T = 8, 16 h, n = 3, Fig. 4C): induced ADCC more effectively
- ADCC (% cytotoxicity) with excess FA (IGROV-1 cells [2]; Fc-ARM2 10 nM + anti-CD20 100 nM + FA (1 μM), 16 h): eliminated by excess FA
- ADCC with Fc fragment of anti-CD20 (IGROV-1 cells [2]; Fc-ARM2 + Fc fragment of anti-CD20 mAb, n = 3, Fig. 4D): induced cytotoxicity upon recruitment by Fc-ARM2
- ADCC (% cytotoxicity) after 6, 8 and 16 h co-culture (IGROV-1 cells [2]; Fc-ARM + anti-CD20, E/T = 4, Fig. 4B): showed higher cytotoxicity compared with Fc-ARM1 + anti-CD20
- ADCC against A549 cells [4]: ADCC was not induced
- IFN-γ secretion from NK cells ([5]; Fc-ARM2 + anti-CD20, E/T = 8, ELISA of supernatant, Fig. 3B): secretion of interferon-γ (IFN-γ)
- IFN-γ secretion from NK cells after 16 h ([5]; Fc-ARM + anti-CD20, E/T = 4, 16 h, Fig. S8): induced a higher amount of IFN-γ secretion
- Surface mobilization of CD107a on NK cells [6]: surface mobilization of CD107a
- Recruitment of mouse IgG and ADCC (IGROV-1 cells [7]): did not work with mouse IgG
